Columns and labels:
[1] = test system: Brassica juncea; test: Herbicidal activity against Brassica juncea assessed as growth inhibition at 75 g/ha postemergence treatment measured after 15 days by Greenhouse test; type: functional; conditions: post-emergence, 360 h, read-out: GI
Procedure, shortened: (§1)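 Postemergence greenhouse pot test. About 20 seeds per pot, sown 1-3 cm deep in clay soil (pH 6.5, 1.6% organic matter). Plants grown at 15-30 °C and 50% relative humidity. Compounds were made up as 100 g/L emulsifiable concentrates in DMF with Tween-80, then diluted in water. Dicots were sprayed at the 2-leaf stage and monocots at the 1-leaf stage. Controls were untreated and solvent-treated. Injury was scored visually after 15 days, three replicates per treatment.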

[2] = test system: Amaranthus retroflexus; test: Herbicidal activity against Amaranthus retroflexus assessed as growth inhibition at 37.5 g/ha postemergence treatment measured after 15 days by Greenhouse test; type: functional; conditions: post-emergence, 360 h, read-out: GI; procedure, shortened: as §1
[3] = test system: Abutilon theophrasti; test: Herbicidal activity against Abutilon theophrasti (velvetleaf) assessed as growth inhibition at 75 g/ha postemergence treatment measured after 15 days by Greenhouse test; type: functional; conditions: post-emergence, 360 h, read-out: GI; procedure, shortened: as §1
[4] = test system: Echinochloa crus-galli; test: Herbicidal activity against Echinochloa crus-galli (barnyard grass) assessed as growth inhibition at 75 g/ha postemergence treatment measured after 15 days by Greenhouse test; type: functional; conditions: post-emergence, 360 h, read-out: GI; procedure, shortened: as §1
[5] = test system: Digitaria sanguinalis; test: Herbicidal activity against Digitaria sanguinalis (hairy crabgrass) assessed as growth inhibition at 37.5 g/ha postemergence treatment measured after 15 days by Greenhouse test; type: functional; conditions: post-emergence, 360 h, read-out: GI; procedure, shortened: as §1
[6] = test system: Echinochloa crus-galli; test: Herbicidal activity against Echinochloa crus-galli (barnyard grass) assessed as growth inhibition at 37.5 g/ha postemergence treatment measured after 15 days by Greenhouse test; type: functional; conditions: post-emergence, 360 h, read-out: GI; procedure, shortened: as §1
[7] = test system: Amaranthus retroflexus; test: Herbicidal activity against Amaranthus retroflexus assessed as growth inhibition at 75 g/ha postemergence treatment measured after 15 days by Greenhouse test; type: functional; conditions: post-emergence, 360 h, read-out: GI; procedure, shortened: as §1
[8] = test system: Eclipta prostrata; test: Herbicidal activity against Eclipta prostrata assessed as growth inhibition at 37.5 g/ha postemergence treatment measured after 15 days by Greenhouse test; type: functional; conditions: post-emergence, 360 h, read-out: GI; procedure, shortened: as §1
[9] = test system: Brassica juncea; test: Herbicidal activity against Brassica juncea assessed as growth inhibition at 37.5 g/ha postemergence treatment measured after 15 days by Greenhouse test; type: functional; conditions: post-emergence, 360 h, read-out: GI; procedure, shortened: as §1
[10] = test system: Amaranthus retroflexus; test: Herbicidal activity against Amaranthus retroflexus assessed as growth inhibition at 150 g/ha postemergence treatment measured after 15 days by Greenhouse test; type: functional; conditions: post-emergence, 360 h, read-out: GI
Procedure, shortened: (§2)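 Test compounds were made up as 100 g/L emulsifiable concentrates (DMF solvent, Tween-80 emulsifier) and diluted with water. About 20 seeds were sown 1–3 cm deep in clay soil (pH 6.5, 1.6% organic matter) in 9.5 cm pots, kept at 15–30 °C and 50% RH. Postemergence spray was applied to dicots at the 2-leaf stage and monocots at the 1-leaf stage. Controls were untreated and solvent-treated. Injury was scored visually at 15 days, with three replicates.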

[11] = test system: Abutilon theophrasti; test: Herbicidal activity against Abutilon theophrasti (velvetleaf) assessed as growth inhibition at 150 g/ha postemergence treatment measured after 15 days by Greenhouse test; type: functional; conditions: post-emergence, 360 h, read-out: GI; procedure, shortened: as §2
[12] = test system: Setaria faberi; test: Herbicidal activity against Setaria faberi (Giant Foxtail) assessed as growth inhibition at 37.5 g/ha postemergence treatment measured after 15 days by Greenhouse test; type: functional; conditions: post-emergence, 360 h, read-out: GI; procedure, shortened: as §1
[13] = test system: Brassica juncea; test: Herbicidal activity against Brassica juncea assessed as growth inhibition at 150 g/ha postemergence treatment measured after 15 days by Greenhouse test; type: functional; conditions: post-emergence, 360 h, read-out: GI; procedure, shortened: as §2
[14] = target: T1, Protoporphyrinogen oxidase (Homo sapiens) (UniProt P50336); test: Inhibition of Homo sapiens (human) recombinant protoporphyrinogen oxidase by fluorescence detection
T1 sequence (whole entry): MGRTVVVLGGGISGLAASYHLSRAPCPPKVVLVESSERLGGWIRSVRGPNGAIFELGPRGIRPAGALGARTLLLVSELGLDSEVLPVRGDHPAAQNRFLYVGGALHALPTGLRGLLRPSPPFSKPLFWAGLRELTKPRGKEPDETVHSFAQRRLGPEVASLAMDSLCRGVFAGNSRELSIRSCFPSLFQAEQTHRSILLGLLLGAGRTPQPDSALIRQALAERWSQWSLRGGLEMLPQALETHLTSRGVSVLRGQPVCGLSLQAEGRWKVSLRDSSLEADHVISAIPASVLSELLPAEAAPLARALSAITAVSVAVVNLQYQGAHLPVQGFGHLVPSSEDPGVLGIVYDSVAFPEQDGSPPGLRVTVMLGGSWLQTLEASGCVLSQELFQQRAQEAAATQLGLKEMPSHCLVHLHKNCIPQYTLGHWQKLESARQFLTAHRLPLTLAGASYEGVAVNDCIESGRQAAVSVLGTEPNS

[15] = test system: Setaria faberi; test: Herbicidal activity against Setaria faberi (Giant Foxtail) assessed as growth inhibition at 150 g/ha postemergence treatment measured after 15 days by Greenhouse test; type: functional; conditions: post-emergence, 360 h, read-out: GI; procedure, shortened: as §2
[16] = test system: Abutilon theophrasti; test: Herbicidal activity against Abutilon theophrasti (velvetleaf) assessed as growth inhibition at 37.5 g/ha postemergence treatment measured after 15 days by Greenhouse test; type: functional; conditions: post-emergence, 360 h, read-out: GI; procedure, shortened: as §1
[17] = test system: Digitaria sanguinalis; test: Herbicidal activity against Digitaria sanguinalis (hairy crabgrass) assessed as growth inhibition at 75 g/ha postemergence treatment measured after 15 days by Greenhouse test; type: functional; conditions: post-emergence, 360 h, read-out: GI; procedure, shortened: as §1
[18] = test system: Setaria faberi; test: Herbicidal activity against Setaria faberi (Giant Foxtail) assessed as growth inhibition at 75 g/ha postemergence treatment measured after 15 days by Greenhouse test; type: functional; conditions: post-emergence, 360 h, read-out: GI; procedure, shortened: as §1
[19] = test system: Digitaria sanguinalis; test: Herbicidal activity against Digitaria sanguinalis (hairy crabgrass) assessed as growth inhibition at 150 g/ha postemergence treatment measured after 15 days by Greenhouse test; type: functional; conditions: post-emergence, 360 h, read-out: GI; procedure, shortened: as §2
[20] = test system: Echinochloa crus-galli; test: Herbicidal activity against Echinochloa crus-galli (barnyard grass) assessed as growth inhibition at 150 g/ha postemergence treatment measured after 15 days by Greenhouse test; type: functional; conditions: post-emergence, 360 h, read-out: GI; procedure, shortened: as §2
[21] = test system: Eclipta prostrata; test: Herbicidal activity against Eclipta prostrata assessed as growth inhibition at 75 g/ha postemergence treatment measured after 15 days by Greenhouse test; type: functional; conditions: post-emergence, 360 h, read-out: GI; procedure, shortened: as §1
[22] = test system: Eclipta prostrata; test: Herbicidal activity against Eclipta prostrata assessed as growth inhibition at 150 g/ha postemergence treatment measured after 15 days by Greenhouse test; type: functional; conditions: post-emergence, 360 h, read-out: GI; procedure, shortened: as §2

Structure (SMILES)	inhibition of growth at 75 g/ha [1]	inhibition of growth at 37.5 g/ha [2]	inhibition of growth at 75 g/ha [3]	inhibition of growth at 75 g/ha [4]	inhibition of growth at 37.5 g/ha [5]	inhibition of growth at 37.5 g/ha [6]	inhibition of growth at 75 g/ha [7]	inhibition of growth at 37.5 g/ha [8]	inhibition of growth at 37.5 g/ha [9]	inhibition of growth at 150 g/ha [10]	inhibition of growth at 37.5 g/ha [12]	inhibition of growth at 150 g/ha [13]	Ki [14]	inhibition of growth at 150 g/ha [15]	inhibition of growth at 37.5 g/ha [16]	inhibition of growth at 75 g/ha [17]	inhibition of growth at 75 g/ha [18]	inhibition of growth at 150 g/ha [19]	inhibition of growth at 150 g/ha [20]	inhibition of growth at 75 g/ha [21]	other results
Cc1nn(-c2cc(NS(C)(=O)=O)c(Cl)cc2Cl)c(=O)n1C(F)F [SULFENTRAZONE]	80%	80%	80%	50%	50%	50%	80%	80%	60%	80%	< 50%	80%	720 nM	< 50%	80%	50%	< 50%	60%	60%	80%	inhibition of growth at 150 g/ha [11]: 80%; inhibition of growth at 150 g/ha [22]: 80%
COC(=O)CSc1nc2cc(N3C(=O)C4=C(CCCC4)C3=O)c(F)cc2s1	50%	80%	80%	50%	< 50%	< 50%	80%	80%	50%	80%	< 50%	80%	1220 nM	60%	80%	50%	< 50%	60%	60%	80%	inhibition of growth at 150 g/ha [22]: 80%

— ChEMBL document CHEMBL3045880, “Design and syntheses of novel N-(benzothiazol-5-yl)-4,5,6,7-tetrahydro-1H-isoindole-1,3(2H)-dione and N-(benzothiazol-5-yl)isoindoline-1,3-dione as potent protoporphyrinogen oxidase inhibitors” (J Agric Food Chem, 2011)
